According to ChEMBL document CHEMBL2040754, “Regioselective reaction: synthesis, characterization and pharmacological activity of some new Mannich and Schiff bases containing sydnone” (2012):

Key:
Type in all cases: functional
Rattus norvegicus [1] = test: Antiinflammatory activity in Wistar albino rat assessed as reduction of carrageenan-induced paw edema at 20 mg/kg, po measured after 1 hr by plethysmometer; set-up: scale not given: the % may be the effect or the level left
How it was run: (§1)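 Rats 150e200 g dosed orally with test suspension 20 mg/kg, control given 1 mL of 1% carboxymethyl cellulose suspension. After 30 min, 0.1 mL of 1% carrageenan in normal saline injected subcutaneously into the sub-plantar region of the right hind paw. Paw volume read by plethysmometer at 0 h, 30, 60 and 120 min. Data as mean, one-way ANOVA then Dunnett's t-test.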

Rattus norvegicus [2] = test: Analgesic activity in Wistar albino rat assessed as thermal-stimulus induced tail flick latency time at 20 mg/kg measured after 60 mins (reference value: 3.34 +/- 0.005 secs)
Rattus norvegicus [3] = test: Antiinflammatory activity in Wistar albino rat assessed as reduction of carrageenan-induced paw edema at 20 mg/kg, po measured after 30 mins by plethysmometer; set-up: scale not given: the % may be the effect or the level left; how it was run: as §1
Rattus norvegicus [4] = test: Analgesic activity in Wistar albino rat assessed as thermal-stimulus induced tail flick latency time at 20 mg/kg measured after 90 mins (reference value: 3.25 +/- 0.005 secs)
Rattus norvegicus [5] = test: Analgesic activity in Wistar albino rat assessed as thermal-stimulus induced tail flick latency time at 20 mg/kg measured after 30 mins (reference value: 3.23 +/- 0.005 secs)
Rattus norvegicus [6] = test: Antiinflammatory activity in Wistar albino rat assessed as reduction of carrageenan-induced paw edema at 20 mg/kg, po measured after 2 hrs by plethysmometer; set-up: scale not given: the % may be the effect or the level left; how it was run: as §1

CC(C)Cc1ccc(C(C)c2n[nH]c(=S)n2/N=C/c2c([O-])on[n+]2-c2ccccc2)cc1 (centres undefined) was tested, and the Activity (Rattus norvegicus [1]) was 39.4%, the Time (Rattus norvegicus [2]) was 6.24 s and the Activity (Rattus norvegicus [3]) was 32.9%. It also gave a Time (Rattus norvegicus [4]) of 6.6 s, a Time (Rattus norvegicus [5]) of 5.76 s and an Activity (Rattus norvegicus [6]) of 50.2%.

Cc1ccc(-[n+]2noc([O-])c2/C=N/n2c(C(C)c3ccc(CC(C)C)cc3)n[nH]c2=S)cc1 (centres undefined) gave an Activity (Rattus norvegicus [1]) of 46.9%, a Time (Rattus norvegicus [2]) of 6.11 s and an Activity (Rattus norvegicus [3]) of 39.2%. It also gave a Time (Rattus norvegicus [4]) of 6.92 s, a Time (Rattus norvegicus [5]) of 4.99 s and an Activity (Rattus norvegicus [6]) of 55.4%.

Compound COc1ccc(-[n+]2noc([O-])c2/C=N/n2c(C(C)c3ccc(CC(C)C)cc3)n[nH]c2=S)cc1 (centres undefined) has an Activity (Rattus norvegicus [1]) of 55.2%, a Time (Rattus norvegicus [2]) of 6.3 s and an Activity (Rattus norvegicus [3]) of 48.6%. The Time (Rattus norvegicus [4]) was 7.23 s, the Time (Rattus norvegicus [5]) was 5.41 s and the Activity (Rattus norvegicus [6]) was 64%.

For CC(C)Cc1ccc(C(C)c2nn(CN3CCOCC3)c(=S)n2/N=C/c2c([O-])on[n+]2-c2ccccc2)cc1 (centres undefined), the Activity (Rattus norvegicus [1]) was 55.3%, the Time (Rattus norvegicus [2]) was 6.1 s and the Activity (Rattus norvegicus [3]) was 43.7%. For the same compound, the Time (Rattus norvegicus [4]) was 6.9 s, the Time (Rattus norvegicus [5]) was 4.92 s and the Activity (Rattus norvegicus [6]) was 65.3%.

Work on CC(C)Cc1ccc(C(C)c2nn(CN3CCCCC3)c(=S)n2/N=C/c2c([O-])on[n+]2-c2ccccc2)cc1 (centres undefined) yielded an Activity (Rattus norvegicus [1]) of 56.1%, a Time (Rattus norvegicus [2]) of 5.73 s and an Activity (Rattus norvegicus [3]) of 45%. For the same compound, the Time (Rattus norvegicus [4]) was 6.8 s, the Time (Rattus norvegicus [5]) was 4.56 s and the Activity (Rattus norvegicus [6]) was 67.9%.

In the case of CCN1CCN(Cn2nc(C(C)c3ccc(CC(C)C)cc3)n(/N=C/c3c([O-])on[n+]3-c3ccccc3)c2=S)CC1 (centres undefined), the Activity (Rattus norvegicus [1]) is reported as 46.9%, the Time (Rattus norvegicus [2]) is reported as 5.39 s and the Activity (Rattus norvegicus [3]) is reported as 38.7%. For the same compound, the Time (Rattus norvegicus [4]) was 6.41 s, the Time (Rattus norvegicus [5]) was 4.4 s and the Activity (Rattus norvegicus [6]) was 54.5%.

Compound CC(C)Cc1ccc(C(C)c2nn(CN3CCN(c4ccccc4)CC3)c(=S)n2/N=C/c2c([O-])on[n+]2-c2ccccc2)cc1 (centres undefined) has an Activity (Rattus norvegicus [1]) of 34.2%, a Time (Rattus norvegicus [2]) of 5.03 s and an Activity (Rattus norvegicus [3]) of 27.9%. It also gave a Time (Rattus norvegicus [4]) of 6.05 s, a Time (Rattus norvegicus [5]) of 4.19 s and an Activity (Rattus norvegicus [6]) of 38.5%.

In the case of Cc1ccc(-[n+]2noc([O-])c2/C=N/n2c(C(C)c3ccc(CC(C)C)cc3)nn(CN3CCOCC3)c2=S)cc1 (centres undefined), the Activity (Rattus norvegicus [1]) is reported as 53%, the Time (Rattus norvegicus [2]) is reported as 5.91 s and the Activity (Rattus norvegicus [3]) is reported as 41.9%. The Time (Rattus norvegicus [4]) was 7.12 s, the Time (Rattus norvegicus [5]) was 5.15 s and the Activity (Rattus norvegicus [6]) was 66.6%.

Cc1ccc(-[n+]2noc([O-])c2/C=N/n2c(C(C)c3ccc(CC(C)C)cc3)nn(CN3CCCCC3)c2=S)cc1 (centres undefined) was tested, and the Activity (Rattus norvegicus [1]) was 46.9%, the Time (Rattus norvegicus [2]) was 4.31 s and the Activity (Rattus norvegicus [3]) was 39.1%. It also gave a Time (Rattus norvegicus [4]) of 5.1 s, a Time (Rattus norvegicus [5]) of 3.92 s and an Activity (Rattus norvegicus [6]) of 54.1%.

Cc1ccc(-[n+]2noc([O-])c2/C=N/n2c(C(C)c3ccc(CC(C)C)cc3)nn(CN3CCN(C)CC3)c2=S)cc1 (centres undefined) showed an Activity (Rattus norvegicus [1]) of 48.7%, a Time (Rattus norvegicus [2]) of 5.25 s and an Activity (Rattus norvegicus [3]) of 36.5%. For the same compound, the Time (Rattus norvegicus [4]) was 6.21 s, the Time (Rattus norvegicus [5]) was 4.52 s and the Activity (Rattus norvegicus [6]) was 56.2%.

Cc1ccc(-[n+]2noc([O-])c2/C=N/n2c(C(C)c3ccc(CC(C)C)cc3)nn(CN3CCN(c4ccccc4)CC3)c2=S)cc1 (centres undefined) was tested, and the Activity (Rattus norvegicus [1]) was 35.9%, the Time (Rattus norvegicus [2]) was 4.41 s and the Activity (Rattus norvegicus [3]) was 31.5%. The Time (Rattus norvegicus [4]) was 5.35 s, the Time (Rattus norvegicus [5]) was 4.15 s and the Activity (Rattus norvegicus [6]) was 40.2%.

With COc1ccc(-[n+]2noc([O-])c2/C=N/n2c(C(C)c3ccc(CC(C)C)cc3)nn(CN3CCOCC3)c2=S)cc1 (centres undefined) the Activity (Rattus norvegicus [1]) was 57%, the Time (Rattus norvegicus [2]) was 5.92 s and the Activity (Rattus norvegicus [3]) was 49%. For the same compound, the Time (Rattus norvegicus [4]) was 6.82 s, the Time (Rattus norvegicus [5]) was 4.77 s and the Activity (Rattus norvegicus [6]) was 65.8%.

COc1ccc(-[n+]2noc([O-])c2/C=N/n2c(C(C)c3ccc(CC(C)C)cc3)nn(CN3CCCCC3)c2=S)cc1 (centres undefined) gave an Activity (Rattus norvegicus [1]) of 48.6%, a Time (Rattus norvegicus [2]) of 5.55 s and an Activity (Rattus norvegicus [3]) of 42.7%. For the same compound, the Time (Rattus norvegicus [4]) was 6.26 s, the Time (Rattus norvegicus [5]) was 4.61 s and the Activity (Rattus norvegicus [6]) was 56.2%.

CC(C)=CCN1CC[C@]2(C)c3cc(O)ccc3C[C@H]1[C@H]2C [(+)-PENTAZOCINE] showed a Time (Rattus norvegicus [2]) of 6.95 s, a Time (Rattus norvegicus [4]) of 7.45 s and a Time (Rattus norvegicus [5]) of 6.25 s.

COc1ccc2c(c1)c(CC(=O)O)c(C)n2C(=O)c1ccc(Cl)cc1 [INDOMETHACIN] gave an Activity (Rattus norvegicus [1]) of 65.8%, an Activity (Rattus norvegicus [3]) of 58.1% and an Activity (Rattus norvegicus [6]) of 70.1%.
